# Assay: Toxicity liver stage against HepG2, at 10uM
# Assay type: cell-based
# Design: test concentration 10 uM, cell line HepG2-A16-CD81EGFP
# Details: human, HepG2-A16-CD81EGFP cells; read-out: INHIBITION
# Procedure, shortened: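 Uninfected HepG2-A16-CD81EGFP cells, 3 × 10^3 per well, 1536-well, plated on prespotted compound at 10 μM final, parasite-free screening media added to match infected plates; puromycin 10 μM positive, DMSO 0.5% negative; run in parallel with 48 h PbLuc assay at 37 °C, 5% CO2; viability by CellTiter-Glo luminescence, normalized to controls.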
row,Structure (SMILES),cytotoxicity at 10 µM [%]
1,O=C(C1CC(c2ccccc2)=NO1)N1CCc2ccccc21 (stereo unspecified),-0.643
2,O=C1C[C@@H]2CCN(Cc3ccccc3)C[C@@H]2CCN1c1ccccc1,3.16
3,COc1ccc(CN2C[C@@H]3OCC(=O)N(CC(N)=O)[C@@H]3C2)cc1,-4.54
4,COC(=O)c1cccc(C(=O)N2CCN(c3cc(C)ccc3C)CC2)n1,7.8
5,Cc1nnc(SC2CCc3ccccc3NC2=O)o1 (stereo unspecified),1.35
6,Cc1cc(C(=O)N2CCN(c3nc4c(F)cccc4s3)CC2)no1,-3.64
7,COc1ccc(CNC(=O)NCc2cc(C)oc2C)cc1,-6
8,COc1cc(N2CCC3(CC2)CC(N2CCOCC2)CO3)ncn1 (stereo unspecified),3.44
9,O=C(CC1CC1)N1C[C@H]2CN(CC3CC3)C(=O)[C@H]2C1,3.91
10,Cc1nc(NC(C)C)nc2c1CN(Cc1cccs1)CC2,0.718
11,CC(=O)N1CCCC2(CCN(Cc3ccc(Cl)c(C(F)(F)F)c3)C2)C1 (stereo unspecified),11.9
12,CC(C)N(C)Cc1noc2c1CN(C(=O)c1ccsc1)CC2,4.89
13,Cc1cnc(C(=O)N2C[C@@H]3[C@@H](C2)OCC(=O)N3CC2CCCC2)cn1,-3.78
14,Cc1ccsc1CN1CC[C@H]2O[C@H](C(=O)N3CCCO3)CC[C@H]21,4.52
15,O=C1CCCN1Cc1ncn2c1CN(C(=O)NC1CCCCC1)CCC2,-150
16,Cn1cc(-c2cnc(N3CCCC3)nc2)cc1C(=O)N1CCOCC1,-3.87
17,CC(C)NC(=O)N1CCC2(COCc3cnc(N4CCOCC4)nc32)C1 (stereo unspecified),-8.75
18,Cc1noc(-c2ccc(N3CCCC(C(=O)O)C3)nc2)n1 (stereo unspecified),-2.38
19,CCOc1cccc(CNc2cccc(C(=O)OC)c2)c1O,7.36
20,Cc1ccsc1CNCCCOc1ccccn1,-0.575
21,CS(=O)(=O)c1cncnc1C1CCCN(C(=O)Nc2ccc(F)cc2)C1 (stereo unspecified),-1.86
22,Cc1cc(-c2cnc(C)nc2CN(C)C(=O)c2cc(C3CC3)on2)on1,-20
23,COc1cccc(CN2CCOC(c3cnccn3)C2)c1F (stereo unspecified),8.63

row,Structure (SMILES),cytotoxicity at 10 µM [%]
1,CCCC(=O)NCC(=O)Nc1cc(F)ccc1SCC(F)F,10.8
2,Cc1ccc(S(=O)(=O)NC(=O)CCc2ccco2)cc1N(C)C,-0.845
3,CCCS(=O)(=O)C(C)C(=O)Nc1ccc2oc(C3CC3)nc2c1 (stereo unspecified),5.3
4,O=C(CCC1CCCCC1)NCc1nnc2ccccn12,3.47
5,Cc1nc(C(C)(C)NCc2ncc(C3CC3)o2)sc1C,3.57
6,NC(=O)C1CCN(S(=O)(=O)c2cnn(-c3ccccc3)c2)C1 (stereo unspecified),7.68
7,CCNC(=O)CN1CCc2c(Br)ccc(F)c2C1,4.34
8,CS(=O)(=O)c1ccc(Cl)c(C(=O)NCCC2=CCCCC2)c1,8.17
9,O=C(NCCNc1ncccn1)c1ccc(Cl)s1,4.6
10,O=C(CC1CCN(c2ncnc3cccc(F)c23)CC1)N1CCCC1,7.28
11,Cc1noc(C)c1NC(=O)NC1CCN(C(=O)OC(C)(C)C)CC1,4.77
12,CC(NCc1cnc(N2CCOCC2)s1)c1ccc(Cl)s1 (stereo unspecified),-9.02
13,Cn1c(SCc2noc(-c3ccsc3)n2)nnc1C1CCS(=O)(=O)C1 (stereo unspecified),3.39
14,COc1ccc(CN2CCCN(c3cc(C(N)=O)ccn3)CC2)cc1,11
15,O=C(NCCc1noc(-c2ccccn2)n1)NCC1CCCC1,0.321
16,Cc1cccc(CN(Cn2nc(C)c3c(C)onc3c2=O)C2CC2)c1,1.33
17,Cc1noc(CCCC(=O)NC(C)c2nnc3n2CCCCC3)n1 (stereo unspecified),3.21
18,Cc1cc(NC(=O)c2ccc(F)cc2Br)n(C)n1,-3.12
19,Cc1nn(CC(O)CN2CCC(C)CC2)c(=O)c(C#N)c1C (stereo unspecified),5.84
20,CC(C)C(C)NC(=O)Nc1ccc(CC(N)=O)cc1 (stereo unspecified),-3.36
21,CCCc1n[nH]c(C2CN(C(=O)CCCn3ccnc3)CCO2)n1 (stereo unspecified),-5.39
22,Cc1nc(C)n(CC2CN(CCn3cccn3)CCO2)n1 (stereo unspecified),-0.665
23,Cc1ccc(CNc2ccn(CCc3ccncc3)n2)s1,21.8

row,Structure (SMILES),cytotoxicity at 10 µM [%]
1,CNC(=O)c1ccc(=O)n(Cc2csc(N(C)C(C)=O)n2)c1,0.138
2,N#CCCCS(=O)(=O)N1CCC(CSc2ccccc2)C1 (stereo unspecified),1.7
3,O=c1oc(-c2ccc(F)cc2)nn1CCc1ccncc1,-3.57
4,CCC1(c2ccc(NS(=O)(=O)c3cccs3)cc2)CCC(=O)NC1=O (stereo unspecified),-8.55
5,Cc1cn2nc(Sc3nnnn3C)sc2n1,17.3
6,CC(SCC(=O)N(C)CC(=O)NC1CC1)c1ccc(F)c(F)c1 (stereo unspecified),-0.369
7,CC(=O)Nc1ccc(CNC2CCCSC2)cc1 (stereo unspecified),-10.5
8,CCOc1ccc(CN2C(=O)CC(C)(C(C)C)C2=O)nc1 (stereo unspecified),-5.51
9,CN(C)S(=O)(=O)c1ccc(CN2CCC(C(N)=O)CC2)o1,0.214
10,CN(CCc1ccccn1)c1cnn(C)c(=O)c1Br,-5.03
11,Cc1nnc(-c2cccc(C#N)c2)n1C1CCCN(C(C)C)C1=O (stereo unspecified),-6.74
12,Cc1cnn(CCNCC(=O)NC(c2ccccc2)c2ccccc2)c1,-5.73
13,Cn1ccc(CN2CCCN(c3nccs3)CC2)cc1=O,0.0833
14,Cc1noc2ncc(S(=O)(=O)Nc3cc(CC(C)(C)C)[nH]n3)cc12,5.55
15,O=C(NCc1cccnc1)C1=NN(c2ccccc2)C(=O)CN1,12.3
16,CC(=O)N1CCN(S(=O)(=O)c2ccc(C)c(F)c2)CC1,-9.42
17,CCOC(CC)C(=O)NCCC(=O)N1CCN(c2ncccn2)CC1 (stereo unspecified),-3.91
18,O=C(NCC(O)c1ccccc1Cl)c1cccc(-n2cnnn2)c1 (stereo unspecified),-15.6
19,Cc1noc(C)c1CN1C[C@H]2CNC[C@H]2C1,6.62
20,O=C(NCC1CC1)C1=NOC2(CCN(S(=O)(=O)c3ccc(F)cc3)C2)C1 (stereo unspecified),3.25
21,CN(C)C[C@@H]1CN(C(=O)Cc2ccccc2)C[C@@H]1CO,-1.07
22,COc1cccc2c1OCC(CNC(=O)Cc1cnccn1)C2 (stereo unspecified),-145
23,COc1ccc(C(C(=O)O)N2CCC(O)(c3cccnc3)CC2)cc1F (stereo unspecified),50.8

row,Structure (SMILES),cytotoxicity at 10 µM [%]
1,COc1cccc(S(=O)(=O)N2CCCCC2CCN2CCCC2=O)c1 (stereo unspecified),7.12
2,CC(C)CN1CC(c2nc(C3CC3)n[nH]2)CC1=O (stereo unspecified),-1.64
3,COCc1ncc(-c2nccn2CCN(C)C)cn1,0.126
4,Cc1ccc(C(NC(=O)CCCN2CCCCC2)C(=O)O)cc1 (stereo unspecified),2.87
5,Cc1cc(C)c(Cn2cncn2)cc1CN1CC[C@H](CO)[C@@H](O)C1,-5.42
6,O=C(NC1CC(=O)N(C2Cc3ccccc3C2)C1)c1cc[n+]([O-])cc1 (stereo unspecified),-1.03
7,CCn1c(-c2ccccc2)nn(CC(=O)NCCc2ccc(C)o2)c1=O,-0.545
8,Cc1cc(C(=O)N(C)Cc2nc(-c3ccccn3)no2)c(C)o1,2.84
9,Cc1nn(C)c(C)c1CCC(=O)N(C)Cc1ccc2nsnc2c1,-1.62
10,N#Cc1cc2c(=O)n(CC(O)c3cccc(O)c3)ccc2[nH]c1=O (stereo unspecified),2.86
11,Cc1nccc(N2CCC(Cc3cccc(C(=O)O)c3)CC2)n1,-135
12,CCS(=O)(=O)N[C@H]1CN(Cc2noc(COC)n2)C[C@@H]1C1CC1,-3.22
13,CN(Cc1nncn1-c1cccc(C(F)(F)F)c1)S(C)(=O)=O,3.01
14,O=C(c1cccc(CO)n1)N1CCOC(c2ccc(Cl)c(Cl)c2)C1 (stereo unspecified),-10.4
15,O=C(CN1CC(n2cccn2)C1)NCCc1ccc(F)cc1,-14.3
16,Cc1ccc(NC2CCN(C(=O)C(C)n3cncn3)CC2)nn1 (stereo unspecified),-14.2
17,CCn1ccnc1CN1CCCN(C(=O)c2cc[nH]n2)CC1,-8.04
18,O=C(CC1=CCCCC1)Nc1ncn(CC(=O)N2CCCCCC2)n1,1.72
19,O=C(CCc1ccccc1Cl)NS(=O)(=O)c1ccc2c(c1)OCCO2,-6.69
20,Cc1cc2n(n1)CC(CNCc1ccccc1-n1cccn1)CN2 (stereo unspecified),-11.5
21,Cn1ncc2c(=O)[nH]c(CN3CCCC3c3ccccc3Cl)nc21 (stereo unspecified),-4.8
22,Fc1cccc(-n2ccc(CN3CCCC3Cn3cncn3)n2)c1 (stereo unspecified),-9.43
23,Cc1cnn(CC2CCCN2C(=O)c2n[nH]c3ccccc23)c1 (stereo unspecified),-9.93

row,Structure (SMILES),cytotoxicity at 10 µM [%]
1,Cc1nc(C2CCCN(C(=O)c3ccc(N4CCCC4)nn3)C2)no1 (stereo unspecified),-13.6
2,CN1CCCc2cc(CNC(=O)c3cccnc3O)ccc21,-1.68
3,Cc1nnc(NC(=O)NCc2cccnc2N(C)C)s1,-10.3
4,CC(C)c1nccn1C1CCCN(C(=O)c2ccc3c(c2)OCO3)C1 (stereo unspecified),4.28
5,CCOC(=O)N1CCC2(CCNC2)C1 (stereo unspecified),2.14
6,COc1cc(CNCC2CN(C3CC3)CCO2)cc(OC)c1 (stereo unspecified),-24.3
7,CN1C(=O)C2(CCN(Cc3nccn3C)CC2)c2ccccc21,1.49
8,CC(C)n1cnc2c1C(C(=O)NCCO)N(Cc1ccccc1)CC2 (stereo unspecified),2.43
9,O=C1CCC2(CCCN(Cc3ccccc3F)C2)N1CC1CC1 (stereo unspecified),6.06
10,c1csc(CN2CCC3(CCOCC3COCC3CC3)CC2)n1 (stereo unspecified),5.02
11,Cc1cccc(CN2C(=O)CCC23CCNCC3)n1,0.758
12,Cc1ccc(CN2CC(C(=O)NCC3CC3)C3(CCOCC3)C2)s1 (stereo unspecified),-3.66
13,COCCN1CCC(c2nc3ccc(-c4ccccc4)cn3n2)CC1,-8.84
14,CC(C)(C)c1n[nH]cc1CNC1CCC(OCC(F)(F)F)CC1 (stereo unspecified),-0.0197
15,Cc1ccc(N2CC[C@@H]3CN(Cc4cc[nH]n4)C[C@@H]3C2)nn1,3.47
16,CN1CCc2c(CNC(=O)c3nccn3C)cncc2C1,-95.7
17,CC(C)OC(=O)N1C[C@@H]2CC[C@H]1CN(Cc1cccnc1)C2,0.189
18,O=C(CC1[C@H]2CN(Cc3ccncc3)C[C@@H]12)N1CCCC1 (stereo partly specified),2.58
19,C=Cc1cccc(CN2C[C@@H]3CC[C@H]2CN(Cc2c(C)noc2C)C3)c1,-6.58
